Measurements reported in ChEMBL document CHEMBL4177692, “Synthesis and antidepressant activity of a series of arylalkanol and aralkyl piperazine derivatives targeting SSRI/5-HT1A/5-HT7” (Bioorg Med Chem Lett, 2017).
pIC50, pKi: −log10 of the molar value.

Key:
[1] = target: T1, 5-hydroxytryptamine receptor 7 (Homo sapiens, UniProt P34969); test: Displacement of [3H]-LSD from recombinant human 5-HT7 receptor expressed in CHO cell membranes at 10 uM measured after 60 mins by scintillation counting method
T1 sequence (P34969 whole entry): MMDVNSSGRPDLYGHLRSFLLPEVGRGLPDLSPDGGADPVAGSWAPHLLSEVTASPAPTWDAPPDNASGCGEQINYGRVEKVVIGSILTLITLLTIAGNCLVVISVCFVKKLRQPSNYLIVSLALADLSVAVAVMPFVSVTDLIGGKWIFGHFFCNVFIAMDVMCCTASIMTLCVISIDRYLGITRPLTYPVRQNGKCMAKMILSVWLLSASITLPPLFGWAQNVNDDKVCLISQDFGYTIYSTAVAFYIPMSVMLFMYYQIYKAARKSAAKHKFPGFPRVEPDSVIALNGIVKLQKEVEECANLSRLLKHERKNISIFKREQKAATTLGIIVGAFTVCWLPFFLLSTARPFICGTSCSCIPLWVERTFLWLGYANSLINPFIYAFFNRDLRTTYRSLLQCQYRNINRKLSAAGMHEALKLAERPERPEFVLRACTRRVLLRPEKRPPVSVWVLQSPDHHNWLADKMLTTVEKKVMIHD
Method in brief: (§1)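 The 5-HT1A assay displaced [3H]-8-OH-DPAT from HEK-293 cell membrane homogenates. The 5-HT7 assay displaced [3H]-LSD from CHO cell membrane homogenates. The SERT assay measured [3H]-5-HT uptake into rat brain synaptosomes.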

[2] = target: T2, Sodium-dependent serotonin transporter (Rattus norvegicus, UniProt P31652); test: Inhibition of SERT in rat brain synaptosomes assessed as reduction in [3H]-5-HT uptake measured after 15 mins by scintillation counting method; assay type: subcellular
T2 sequence (P31652 whole entry): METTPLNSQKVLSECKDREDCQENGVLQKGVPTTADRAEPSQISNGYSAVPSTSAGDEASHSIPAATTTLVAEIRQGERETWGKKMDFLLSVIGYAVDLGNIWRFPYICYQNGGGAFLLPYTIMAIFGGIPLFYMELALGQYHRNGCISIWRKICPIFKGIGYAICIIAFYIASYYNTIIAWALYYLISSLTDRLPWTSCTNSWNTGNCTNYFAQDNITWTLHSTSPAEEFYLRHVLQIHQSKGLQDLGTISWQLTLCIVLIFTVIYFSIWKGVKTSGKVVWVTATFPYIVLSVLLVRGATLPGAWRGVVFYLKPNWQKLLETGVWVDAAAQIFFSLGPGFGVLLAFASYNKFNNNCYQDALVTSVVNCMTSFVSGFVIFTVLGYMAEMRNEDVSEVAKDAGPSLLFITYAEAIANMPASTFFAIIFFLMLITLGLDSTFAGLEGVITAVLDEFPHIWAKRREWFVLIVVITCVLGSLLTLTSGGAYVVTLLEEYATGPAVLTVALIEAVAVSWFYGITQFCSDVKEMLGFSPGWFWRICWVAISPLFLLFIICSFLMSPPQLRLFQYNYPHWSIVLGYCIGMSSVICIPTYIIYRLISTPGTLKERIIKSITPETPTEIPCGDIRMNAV
Method in brief: (§2)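 The 5-HT1A assay used [3H]-8-OH-DPAT displacement on HEK-293 membranes. The 5-HT7 assay used [3H]-LSD displacement on CHO membranes. The SERT assay measured [3H]-5-HT uptake into rat brain synaptosomes.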

[3] = target: Sodium-dependent serotonin transporter (Rattus norvegicus) (UniProt P31652); test: Inhibition of SERT in rat brain synaptosomes assessed as reduction in [3H]-5-HT uptake at 10 uM measured after 15 mins by scintillation counting method relative to control; assay type: subcellular; method in brief: as §1
Sequence of Sodium-dependent serotonin transporter (Rattus norvegicus) (P31652 whole entry): as above

[4] = target: T3, 5-hydroxytryptamine receptor 1A (Homo sapiens) (UniProt P08908); test: Displacement of [3H]8-OH-DPAT from recombinant human 5-HT1A receptor expressed in HEK293 cell membranes at 10 uM measured after 60 mins by scintillation counting method; method in brief: as §1
T3 sequence (whole entry): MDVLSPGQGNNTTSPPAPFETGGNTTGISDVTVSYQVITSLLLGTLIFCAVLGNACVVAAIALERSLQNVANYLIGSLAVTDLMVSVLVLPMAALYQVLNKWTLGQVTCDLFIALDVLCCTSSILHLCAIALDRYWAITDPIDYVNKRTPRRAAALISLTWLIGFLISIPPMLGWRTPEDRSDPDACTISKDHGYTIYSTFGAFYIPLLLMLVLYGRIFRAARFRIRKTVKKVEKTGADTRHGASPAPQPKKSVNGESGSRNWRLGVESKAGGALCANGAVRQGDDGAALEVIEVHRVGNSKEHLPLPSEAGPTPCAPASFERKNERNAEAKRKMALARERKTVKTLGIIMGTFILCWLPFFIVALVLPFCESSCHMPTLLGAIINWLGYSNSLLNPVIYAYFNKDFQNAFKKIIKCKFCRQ

[5] = Clearance in rat liver microsomes at 1 uM measured after 90 mins in presence of NADPH regenerating system by LC-MS/MS analysis; assay type: ADME, microsome; conditions: read-out: CLH
[6] = target: T1, 5-hydroxytryptamine receptor 7; test: Displacement of [3H]-LSD from recombinant human 5-HT7 receptor expressed in CHO cell membranes measured after 60 mins by scintillation counting method; method in brief: as §2
Mus musculus [7] = test: Antidepressant-like activity in mouse assessed as reduction in immobility time at 20 mg/kg, po administered once daily for 7 days measured last 4 mins of 6 mins test by forced swim test relative to control; assay type: functional; set-up: scale not given: the % may be the effect or the level left
Method in brief: (§3)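 Mouse forced swim test. Oral dosing once daily for 7 days at 10, 20 or 40 mg/kg/day. […] Read-out is immobility time. Data given as mean ± SEM, n = 10 per group, tested against vehicle at P<0.05 and P<0.01.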

[8] = target: T4, 5-hydroxytryptamine receptor 1A (Homo sapiens, UniProt P08908); test: Displacement of [3H]8-OH-DPAT from recombinant human 5-HT1A receptor expressed in HEK293 cell membranes measured after 60 mins by scintillation counting method
T4 sequence (P08908 whole entry): T3 sequence (whole entry)

Mus musculus [9] = test: Antidepressant-like activity in mouse assessed as reduction in immobility time at 40 mg/kg, po administered once daily for 7 days measured last 4 mins of 6 mins test by forced swim test relative to control; assay type: functional; set-up: scale not given: the % may be the effect or the level left; method in brief: as §3
[10] = Half-life in rat liver microsomes at 1 uM in presence of NADPH regenerating system by LC-MS/MS analysis; assay type: ADME, microsome
Mus musculus [11] = test: Antidepressant-like activity in po dosed mouse assessed as reduction in immobility time administered once daily for 7 days measured last 4 mins of 6 mins test by forced swim test; assay type: functional, organism-based; method in brief: as §3
Mus musculus [12] = test: Antidepressant-like activity in mouse assessed as reduction in immobility time at 10 mg/kg, po administered once daily for 7 days measured last 4 mins of 6 mins test by forced swim test relative to control; assay type: functional; set-up: scale not given: the % may be the effect or the level left; method in brief: as §3
[13] = target: T5, 5-hydroxytryptamine receptor 1A (Rattus norvegicus, UniProt P19327); test: Displacement of [3H]8-OH-DPAT from rat cerebral cortex 5-HT1A receptor
T5 sequence (P19327 whole entry): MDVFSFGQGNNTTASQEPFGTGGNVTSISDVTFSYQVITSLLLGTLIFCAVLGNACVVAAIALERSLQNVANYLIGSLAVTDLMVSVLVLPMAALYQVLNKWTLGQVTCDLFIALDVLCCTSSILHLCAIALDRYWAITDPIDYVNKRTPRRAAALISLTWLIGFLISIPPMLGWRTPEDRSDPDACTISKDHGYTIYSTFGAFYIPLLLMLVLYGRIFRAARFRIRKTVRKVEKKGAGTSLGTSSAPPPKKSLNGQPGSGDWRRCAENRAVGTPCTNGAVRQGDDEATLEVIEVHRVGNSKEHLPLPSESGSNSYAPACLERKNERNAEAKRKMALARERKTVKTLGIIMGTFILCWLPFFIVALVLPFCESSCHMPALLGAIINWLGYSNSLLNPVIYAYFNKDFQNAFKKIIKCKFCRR

[14] = target: T2, Sodium-dependent serotonin transporter; test: Displacement of [3H]-paroxetine from rat cerebral cortex SERT
[15] = target: T4, 5-hydroxytryptamine receptor 1A; test: Binding affinity to 5-HT1A receptor (unknown origin)
[16] = target: Sodium-dependent serotonin transporter (Homo sapiens, UniProt P31645); test: Binding affinity to SERT (unknown origin)
Sequence of Sodium-dependent serotonin transporter (Homo sapiens, UniProt P31645) (P31645 whole entry): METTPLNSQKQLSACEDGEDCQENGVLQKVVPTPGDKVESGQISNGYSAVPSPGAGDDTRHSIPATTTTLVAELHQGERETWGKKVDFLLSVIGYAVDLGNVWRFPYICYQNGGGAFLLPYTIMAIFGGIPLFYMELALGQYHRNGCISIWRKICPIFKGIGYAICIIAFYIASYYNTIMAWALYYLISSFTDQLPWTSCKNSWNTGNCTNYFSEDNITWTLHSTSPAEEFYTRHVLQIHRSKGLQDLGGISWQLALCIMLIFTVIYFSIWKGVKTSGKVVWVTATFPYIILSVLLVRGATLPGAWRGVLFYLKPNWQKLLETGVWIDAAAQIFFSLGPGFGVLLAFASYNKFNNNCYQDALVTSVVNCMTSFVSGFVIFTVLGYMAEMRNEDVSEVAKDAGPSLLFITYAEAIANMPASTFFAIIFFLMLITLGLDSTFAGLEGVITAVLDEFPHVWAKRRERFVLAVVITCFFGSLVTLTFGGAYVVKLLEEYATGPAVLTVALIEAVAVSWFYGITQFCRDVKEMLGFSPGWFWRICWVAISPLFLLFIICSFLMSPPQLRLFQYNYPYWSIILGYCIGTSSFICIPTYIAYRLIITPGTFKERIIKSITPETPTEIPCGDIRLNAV

SMILES	inhibition [1] [%]	pIC50 [2]	inhibition [3] [%]	inhibition [4] [%]	other results
OC(CCN1CCN(c2ccccc2-c2ccccc2)CC1)c1ccc(Cl)c(Cl)c1 (stereo not drawn)	102	6.23	98.9	98.9	
Cc1ccc(-c2ccccc2N2CCN(CCc3ccc(Cl)c(Cl)c3)CC2)c(C)c1	93.5		31.5	83.2	
Cc1ccccc1-c1ccccc1N1CCN(CCc2ccc(Cl)c(Cl)c2)CC1	97.3		61.6	93.9	
COc1ccc(-c2ccccc2N2CCN(CCc3ccc(Cl)c(Cl)c3)CC2)cc1	97.5		66.1	98.7	
Clc1ccc(CCN2CCN(c3nsc4ccccc34)CC2)cc1Cl	96	7.00	102	98.7	microsomal CLint at 1 µM [5]: 262 µL/min/mg; pKi [6]: 7.92; Activity (Mus musculus [7]): 21%; pKi [8]: 9.08; Activity (Mus musculus [9]): 45%; half-life at 1 µM [10]: 5.3 min; Activity (Mus musculus [11]): Dose-dependent effect; Activity (Mus musculus [12]): 17%
Cc1ccc(Sc2ccccc2N2CCNCC2)c(C)c1 [VORTIOXETINE]		8.54			microsomal CLint at 1 µM [5]: 153 µL/min/mg; pKi [6]: 7.59; Activity (Mus musculus [7]): 34 - 35%; half-life at 1 µM [10]: 9 min
OC(CN1CCN(c2ccccc2)CC1)c1ccc(Cl)c(Cl)c1 (stereo not drawn)	99.8	6.47	112	98.5	microsomal CLint at 1 µM [5]: 226 µL/min/mg; pKi [6]: 8.49; Activity (Mus musculus [7]): 26%; pKi [8]: 8.62; Activity (Mus musculus [9]): 30%; half-life at 1 µM [10]: 6.1 min; Activity (Mus musculus [11]): Dose-dependent effect; Activity (Mus musculus [12]): 16%
Oc1ccccc1N1CCN(CCC(O)c2ccc(Cl)c(Cl)c2)CC1 (stereo not drawn)	102		84.9	99.4	
CSc1ccccc1N1CCN(CCC(O)c2ccc(Cl)c(Cl)c2)CC1 (stereo not drawn)	101		89	99.9	
COc1ccccc1N1CCN(CCC(O)c2csc3ccc(F)cc23)CC1 (stereo not drawn)					pKi [13]: 8.64; pKi [14]: 7.92
COc1ccccc1N1CCN(CCCN2CCOc3ccccc32)CC1					pKi [15]: 8.83; pIC50 [16]: 6.71
Cc1cccc(-c2ccccc2N2CCN(CCc3ccc(Cl)c(Cl)c3)CC2)c1	94.7		72.3	98.4	
Cc1ccc(-c2ccccc2N2CCN(CCc3ccc(Cl)c(Cl)c3)CC2)cc1C	93.2		17.6	96.8	
Cc1ccc(-c2ccccc2N2CCN(CCc3ccc(Cl)c(Cl)c3)CC2)cc1	98.1		65.8	99.5	
OC(CCN1CCN(c2cccc(-c3ccccc3)c2)CC1)c1ccc(Cl)c(Cl)c1 (stereo not drawn)	69.8		105	91.5	
COc1ccccc1N1CCN(CCC(O)c2ccc(Cl)c(Cl)c2)CC1 (stereo not drawn)	101		88.8	99.3	
Clc1ccc(CCN2CCN(c3ccccc3-c3ccccc3)CC2)cc1Cl	101	6.08	104	97.8	pKi [6]: 9.12; pKi [8]: 8.20
Fc1ccc(-c2ccccc2N2CCN(CCc3ccc(Cl)c(Cl)c3)CC2)cc1	96.7	6.02	92.1	98.8	
Fc1cccc(-c2ccccc2N2CCN(CCc3ccc(Cl)c(Cl)c3)CC2)c1	96.4	6.06	97.2	99.7	
COc1ccc2[nH]c([S+]([O-])Cc3ncc(C)c(OC)c3C)nc2c1 (stereo not drawn) [OMEPRAZOLE]					microsomal CLint at 1 µM [5]: 163 µL/min/mg; half-life at 1 µM [10]: 8.5 min
